# Bioassay records (PubChem BioAssay)
# This is a sample that favours compounds with a hit; in the whole collection about 3.1% have one here.
# LEDGF integ inh: blocks HIV-1 LEDGF/p75-dependent DNA integration; TR-FRET IN-LEDGF/p75 DNA integration, Eu/Cy5; inhibition, % at 3.7 µM; hit rate 0.64% among 370,000; AID 743269;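 active = inhibition above the screen-wide mean plus 3 SD, cut at about 13% in these data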;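 also: signal is the Cy5 over europium emission ratio at 671 and 618 nm; 0% = plate median of compound wells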
# ATG4B inhibitor: blocks human ATG4B protease cleavage of LC3 substrate; Q9Y4P1; ATG4B cleavage of LC3-PLA2, NBD-HPC fluorescence, 1 h; inhibition, % at 8.33 µM; hit rate 0.51% among 340,000; AID 504462; in the data active = inhibition above about 40%
# Target sequence (Q9Y4P1 whole entry, looked up): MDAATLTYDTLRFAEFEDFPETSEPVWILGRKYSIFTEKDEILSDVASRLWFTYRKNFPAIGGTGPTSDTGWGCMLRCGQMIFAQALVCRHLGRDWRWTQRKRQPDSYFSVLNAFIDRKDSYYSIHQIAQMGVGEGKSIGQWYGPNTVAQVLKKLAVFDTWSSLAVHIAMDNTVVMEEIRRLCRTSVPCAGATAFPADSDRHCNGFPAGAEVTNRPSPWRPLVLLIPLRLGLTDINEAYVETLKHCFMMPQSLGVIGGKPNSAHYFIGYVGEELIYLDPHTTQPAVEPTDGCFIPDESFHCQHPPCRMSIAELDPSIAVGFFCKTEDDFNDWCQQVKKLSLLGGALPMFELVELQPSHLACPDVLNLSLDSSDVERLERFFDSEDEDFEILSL
# rCAG binder: r(CAG) repeat RNA binding; TO-PRO-1 dye displacement fluorescence; AID 651821; hit rate 1.3% among 370,000; inhibition, % at 3 µM;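 active = inhibition above the plate cutoff, the mean of all test compounds on that plate plus 3 SD, cut at about 35% in these data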;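 also: 0% = DMSO alone and 100% = 100 µM mitoxantrone as full dye displacement; higher means more dye released from RNA so lower well fluorescence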
# UHRF1 binding: blocks human UHRF1 binding to methylated DNA. inhibition, % at 4.4 µM. hit rate 0.75% among 370,000. AID 687016. UHRF1 binding to methylated oligo, TR-FRET. Q96T88; in the data active = inhibition above about 21%;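 also: UHRF1 SRA domain binding a hemimethylated CpG hairpin DNA probe; 0% = median of test compound wells and 100% = reference inhibitor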
# MBD2 inh: blocks human MBD2 binding to methylated DNA; Q9UBB5; TR-FRET, MBD2 binding to methylated oligonucleotide; inhibition, % at 4.4 µM; hit rate 0.31% among 370,000; AID 686964; in the data active = inhibition above about 13%
# CSN deneddyl inh: inhibitors of human CSN-mediated cullin deneddylation. Purified CSN, SCF-Nedd8-OG deneddylation, fluorescence polarization. inhibition, % at 12.5 µM. hit rate 0.38% among 360,000. AID 651999;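 active = pattern-corrected inhibition above about 35%, with an unprinted fluorescence ratio check between 0.5 and 1.5, limit read from the data, passing the limit was not always enough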;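 also: 0% = enzyme with substrate and 100% = substrate without enzyme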
#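 Detection – fluorescence polarization · System – HEK293T-derived human Csn5 enzyme · Controls – substrate-only high control, full reaction low control · Timing – 90 min, room temperature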
# * hit, by the source's call; · = no result given.
SMILES,LEDGF integ inh,ATG4B inhibitor,rCAG binder,UHRF1 binding,MBD2 inh,CSN deneddyl inh
Cc1cccc2c(=O)c(C(=O)N3CCCCCC3)c[nH]c12,0.2,5.6,0.9,22.5*,10.5,-1.3
CCOC(=O)C1CCCN(c2nc3c(C)cccn3c(=O)c2/C=C(\C#N)C(=O)NCc2ccco2)C1 (stereo unspecified),8.7,10.3,1.8,-0.3,4.0,3.5
COc1ccc(CNC(=O)C2CCN(S(=O)(=O)c3ccc4nc5c(c(C(=O)O)c4c3)CCCC5)CC2)cc1,1.1,·,19.0,-1.7,1.1,-2.0
Brc1ccc2nc(-c3ccc(CN4CCC(c5nc6ccccc6[nH]5)CC4)cc3)c(-c3ccccc3)nc2c1,1.2,·,13.9,0.0,4.1,·
[O-]/C(=C(\C(=S)Nc1cccc2ccccc12)[n+]1ccccc1)c1ccc(OC(F)F)cc1,-3.1,-11.7,7.9,29.5*,0.9,5.9
COc1cccc(-c2nnc3sc(-c4ccc(Br)o4)nn23)c1,-1.4,·,7.4,-1.1,-5.2,·
COc1ccc(C2=Nc3ccccc3N(C(=O)c3cccnc3)C2C(=O)NC2CCCC2)cc1 (stereo unspecified),-3.4,·,2.7,22.6*,11.8,-0.7
CN(Cc1ccccc1)C(=O)OCc1cn(Cc2cccc(C(F)(F)F)c2)nn1,6.1,·,-1.1,0.4,2.5,·
COc1cc(/C=C2\SC(=O)N(CC(=O)Nc3ccccc3F)C2=O)cc(Cl)c1O,-8.2,1.1,6.8,-1.3,-7.5,11.0
CC(=O)Oc1ccc(C(=O)Nc2cccc(C(=O)c3cccc(NC(=O)c4ccc(OC(C)=O)cc4)c3)c2)cc1,1.8,30.9,5.7,1.8,0.9,108.3*
COCCCNC(=S)N1CCN(c2nc3ccccc3s2)CC1,0.0,-10.0,-6.4,-0.5,-4.9,-0.2
CC(C)C[C@H]1COc2cc(N3CCCC3)ccc2S(=O)(=O)N1C,4.0,·,0.5,1.7,1.7,·
Cc1ccc(-n2c(SCC(=O)Nc3ccccc3-c3ccccc3)nnc2-c2cnccn2)cc1,-2.7,·,6.4,2.0,8.3,·
CC(C)n1cc(/C=N/Nc2ccc(Cl)c(C(=O)O)c2)c2ccccc21,·,·,·,·,·,39.6*
Cc1c(C(Nc2ccccn2)c2ccccc2)c(=O)n(-c2ccccc2)n1C (stereo unspecified),-0.9,10.5,-3.9,21.8*,7.7,1.4
O=C(CCNS(=O)(=O)c1ccccc1C(F)(F)F)NCCCSc1ccccc1,10.8,-10.8,-0.3,-2.7,-3.1,5.5
CCOC(=O)CSc1nc2ccccc2c(=O)n1CC,0.5,0.9,-7.2,0.0,2.4,2.6
O=C(Cn1cc(COc2ccccc2[N+](=O)[O-])nn1)c1ccc(O)cc1,-0.6,·,6.6,1.4,-2.6,-3.5
CCOC(=O)C1C(=O)CC(C)(O)C(C(=O)OCC)C1c1ccc(F)cc1 (stereo unspecified),-2.1,7.7,-7.5,-3.5,-0.3,-1.4
Cc1ccc(S(=O)(=O)N2CCCCC2)cc1NC(=O)COC(=O)c1ccc(O)cc1,-2.0,-12.2,9.6,34.3*,-0.9,-4.9
COc1ccc(-c2nc3c(C)cc(Br)cn3c2CC2CCCCC2)cc1OC,-2.4,·,7.9,23.5*,9.9,12.9
Cc1cc(NC(=O)CSc2nc(CC(C)(C)C)nc3c2c(=O)n(C)c(=O)n3C)no1,2.1,6.0,3.8,21.7*,2.9,-0.2
O=C(Nc1ccc(F)c(F)c1)C1CCN(S(=O)(=O)c2cccs2)CC1,-8.5,-7.5,6.3,31.0*,3.8,-4.2
COc1ccc(-c2nc3c4ccccc4ccn3c2Cc2cccc(Cl)c2)cc1OC,-2.6,·,7.4,23.4*,5.5,3.9
CCCC[C@H]1C2CC(OC(=O)Nc3ccc4c(c3)OCO4)C(C2)[C@H]2CCCCN21 (stereo partly specified),2.7,·,-2.5,-1.8,3.1,·
SMILES,LEDGF integ inh,ATG4B inhibitor,rCAG binder,UHRF1 binding,MBD2 inh,CSN deneddyl inh
c1ccc(-n2c(SCc3cccc4ccccc34)nnc2-c2ccccn2)cc1,-1.2,·,3.6,-1.2,0.9,·
COc1cccc(-n2cc(CNC(=O)C3CCC(=O)N(C4CC4)C3)cn2)c1 (stereo unspecified),4.4,-5.2,-2.2,21.4*,9.4,1.3
O=S(=O)(Nc1nc2ccccc2s1)c1ccc(Cl)s1,2.7,3.9,43.7*,-3.3,-4.9,-0.9
COc1ccc(NC(=S)Nc2ncccc2C)c(OC)c1,1.6,-0.9,-5.5,25.0*,-3.5,0.8
Fc1ccc2[nH]c3c(N4CCc5ccccc5C4)ncnc3c2c1,2.7,33.5,11.0,3.5,1.3,0.4
COc1ccc(N(C(=O)CS(=O)CC(=O)Nc2ccc(F)cc2)C(C(=O)NC2CCCCC2)c2cccs2)cc1 (stereo unspecified),15.5*,-0.4,2.1,-1.8,-0.3,-5.4
O=C(/C=C/c1ccccc1)Oc1ccc(C(=S)N2CCOCC2)cc1,1.6,18.0,-6.4,28.3*,11.6,-8.0
Cc1sc2nc(C3CC3)nc(SCC(=O)N3CCc4ccccc4C3)c2c1C,-0.4,36.6,1.7,-4.4,-2.8,1.5
OCC1(Cc2cccc(C(F)(F)F)c2)CCN(Cc2cc(F)cc(F)c2)CC1,3.8,7.7,-7.8,-0.2,-1.2,-0.8
Cc1ccc(SCC(=O)N2CCN(c3ccccn3)CC2)cc1,-4.5,-1.9,-9.0,1.5,4.4,2.5
O=C(COc1cccc(NC(=O)c2ccccc2)c1)c1ccccc1,5.3,-2.5,2.4,26.9*,7.8,0.2
O=C1CCCC/C1=C/Nc1cccc(C(F)(F)F)c1,1.6,-13.9,-1.3,23.5*,7.1,-0.4
COc1ccc(-c2cc(=O)[nH]c(=O)[nH]2)cc1,2.8,-6.6,2.1,0.5,-0.9,-1.6
COC(=O)c1ccccc1NC1=C/C(=N\S(=O)(=O)c2ccc(C(=O)O)cc2)c2ccccc2C1=O,·,27.6,·,·,·,16.1
O=c1c2cc3cccnc3nc2ncn1CCc1c[nH]c2ccccc12,5.8,·,10.7,-1.9,-8.1,·
CCN(CC(=O)NCc1cccs1)C(=O)c1ccc(Cl)c(Cl)c1,-4.4,-61.5,0.6,35.2*,-2.2,0.0
Cc1cc(C)n(CCCNC(=O)CCNS(=O)(=O)c2ccccc2C(F)(F)F)n1,1.4,-4.7,4.7,23.8*,-1.0,-3.3
O=C(CCNc1n[nH]c(=O)[nH]c1=O)N1CCCCC1,1.7,-2.2,-1.7,2.5,0.6,2.9
C=CCN(C(=O)[C@@H](C)[C@@H](O)c1ccc2ccccc2c1)c1ccccc1,-1.7,·,0.6,4.6,-2.7,·
Fc1cccc(Cc2c(-c3ccccc3)nc3c4ccccc4ccn23)c1,0.1,·,5.1,21.1*,8.1,2.3
